Only some compounds are listed: those with a hit (about 2.3% of all), similar ones and a draw of the others.
ZTA counter = blocks Epstein-Barr virus ZTA, an EBNA-1 counter-screen; P03206; ZTA-DNA binding, fluorescence polarization; inhibition, % at 11 µM; 320,000 tested, 0.15% active; AID 2234; in the data active = inhibition above about 33%
EBV gp42 inh = Epstein-Barr virus gp42 inhibitors, primary screen, biochemical, uHTS, fluorescence polarization | Glycoprotein 42 (Epstein-Barr virus (strain AG876)), Q1HVG2 | Fluorescence polarization binding assay, mP read-out | inhibition, % (tested at 21.74 µM) | 220,000 tested, 0.42% active | AID 1085, 2008; in the data active = inhibition above about 50%
Target sequence (Q1HVG2 whole entry, looked up): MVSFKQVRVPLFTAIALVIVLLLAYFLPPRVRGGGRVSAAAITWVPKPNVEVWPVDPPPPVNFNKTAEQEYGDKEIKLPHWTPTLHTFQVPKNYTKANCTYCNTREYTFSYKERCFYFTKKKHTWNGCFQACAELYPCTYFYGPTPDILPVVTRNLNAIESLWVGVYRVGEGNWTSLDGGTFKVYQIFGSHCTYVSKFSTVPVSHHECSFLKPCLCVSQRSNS
GPR7 antagonist = GPR7 receptor antagonists, primary screen, cell-based, fluorescence, single concentration; inhibition, % at 4.4 µM; 290,000 tested, 1.1% active; GPR7-expressing cells, fluorescence antagonist assay; in the data active = inhibition above about 16%, passing the limit was not always enough;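 also: cells stimulated with the agonist NPW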
Target sequence (P48145 whole entry, looked up): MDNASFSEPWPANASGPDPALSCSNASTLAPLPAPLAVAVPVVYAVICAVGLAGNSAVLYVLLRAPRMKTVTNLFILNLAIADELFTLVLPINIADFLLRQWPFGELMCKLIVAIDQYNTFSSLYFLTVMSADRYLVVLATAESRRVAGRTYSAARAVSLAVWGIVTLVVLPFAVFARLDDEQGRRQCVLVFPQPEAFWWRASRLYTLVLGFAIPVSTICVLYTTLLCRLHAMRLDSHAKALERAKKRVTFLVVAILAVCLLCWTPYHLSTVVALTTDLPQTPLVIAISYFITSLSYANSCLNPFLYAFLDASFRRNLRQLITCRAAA
NS3 helicase inh = inhibitors of HCV NS3 helicase, primary screen, biochemical, Cy5 molecular beacon fluorescence; AID 1800, 2009; NS3 helicase DNA unwinding; 290,000 tested, 0.56% active; inhibition, % at 10.9 µM;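 active = inhibition above the mean of all tested compounds plus 3 SD, set per campaign, cut at about 35% in these data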
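Assay system – hepatitis C virus NS3 helicase domain fragment enzyme · Buffer or medium – MOPS pH 6.5, MgCl2, DTT, Tween20, BSA · Reagent – Cy5/quencher beacon DNA duplex and ATP to start · Compound – single 10.9 µM dose · Timing – 1 h at 25 °C · Technique – Cy5 beacon fluorescence read at start and 1 h · Measure – % inhibition of unwinding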
core dimer inh = inhibitors of HCV core protein dimerization, primary screen, biochemical, TR-FRET, high-throughput. AID 1899, 2009. TR-FRET GST/Flag-core106 dimerization, 1536-well. inhibition, % at 5 µM. 300,000 tested, 0.33% active;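 active = inhibition above the mean of all tested compounds plus 3 SD, set per screening campaign, cut at about 45% in these data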
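assay system = GST-tagged and Flag-tagged HCV core protein residues 1-106 | controls = unlabelled core106 and no-GST-core106 wells | incubation = compound-protein-antibody incubation 4 h at 22.5 °C | probe or stimulus = Eu donor and XL665 acceptor anti-tag antibodies | read-out = % inhibition based on acceptor/donor emission ratio | signal = TR-FRET 671 and 617 nm emission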
EBNA-1 inh = EBNA-1 DNA-binding inhibitors, primary screen, biochemical, fluorescence polarization. inhibition, % at 14.8 µM. 300,000 tested, 0.34% active. AID 1950, 2009; in the data active = inhibition above about 28%
NS3 hel confirm = HCV NS3 helicase inhibitors, retest, confirmation, biochemical, Cy5 molecular beacon fluorescence, triplicate. 1,600 tested, 31% active. NS3 helicase DNA unwinding. inhibition, % at 10.9 µM. shares compounds with NS3 helicase inh;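 active = inhibition above the mean of all tested compounds plus 3 SD, cutoff set per campaign, cut at about 36% in these data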
DNA FID counter = compounds displacing fluorescent DNA intercalator, artefact control for HCV NS3 helicase inhibitor project, biochemical, FID fluorescence, triplicate. inhibition, % at 7.9 µM. shares compounds with NS3 helicase inh. DNA fluorescent intercalator displacement. 1,600 tested, 4% active; in the data active = inhibition above about 37%;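 also: higher means more displacement of ethidium bromide from the DNA hairpin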
FID counter DR = compounds displacing fluorescent intercalator from DNA, dose response, counter-screen for HCV NS3 helicase inhibitor project, biochemical, fluorescence | shares compounds with NS3 helicase inh | fluorescent intercalator displacement from DNA | IC50, µM | 120 tested, under 10 active | AID 2172, 2009; call rule not given here
Of the large screens only hits and unclear results are named; the others gave an inactive call (follow-up assays come after a bar, where shown).

O=C1CN(C(=O)CSc2nc(-c3ccccc3)cs2)c2ccccc2N1	none
CCOc1ccc(C2C=C(c3ccccc3)Nc3nnnn32)cc1 (centres undefined)	none
NC(=O)C1CCN(C(=O)CCSCc2ccc(Cl)c(Cl)c2)CC1	none (no result: EBV gp42 inh)
O=C(NC1CCCC1)c1ccc2nc(-c3ccco3)c(-c3ccco3)nc2c1	NS3 helicase inh 37 | NS3 hel confirm 115 | DNA FID counter inactive | FID counter DR inactive
O=C(O)c1cccc(S(=O)(=O)N2CCCC(c3nc4c(nnn4Cc4ccc(F)cc4)c(=O)[nH]3)C2)c1 (centres undefined)	NS3 helicase inh 40 (no result: EBV gp42 inh) | NS3 hel confirm inactive | DNA FID counter inactive
Oc1ccc(-c2csc(Nc3cccc4ccccc34)n2)cc1O	NS3 helicase inh 42 (no result: EBV gp42 inh) | NS3 hel confirm inactive | DNA FID counter inactive
CCOC(=O)C1(Cc2cccc(Cl)c2)CCCN(C(=O)CCN2CCCC2=O)C1 (centres undefined)	NS3 helicase inh 65 (no result: EBV gp42 inh) | NS3 hel confirm inactive | DNA FID counter inactive
CCOc1ccc(-n2ccc(=O)c(C(=O)Nc3ccc(S(=O)(=O)Nc4nccs4)cc3)n2)cc1	NS3 helicase inh 37.1 (no result: EBV gp42 inh) | NS3 hel confirm inactive | DNA FID counter inactive
CCOC(=O)c1ccc(N=Cc2c(O)c3ccccc3oc2=O)cc1	NS3 helicase inh 41 (no result: EBV gp42 inh) | NS3 hel confirm inactive | DNA FID counter inactive
N#CC1=C(N)Oc2cc(N)ccc2C1c1ccsc1 (centres undefined)	none
O=C(C1=C(O)C(=O)N(Cc2ccco2)C1c1cccc(Cl)c1)c1ccco1 (centres undefined)	NS3 helicase inh 48.3 (no result: EBV gp42 inh) | NS3 hel confirm inactive | DNA FID counter inactive
COc1ccc(C2C(C(=O)c3ccc(C)o3)=C(O)C(=O)N2c2cc(C)on2)cc1OC (centres undefined)	none
O=C(NCCc1cccs1)C12CN(Cc3ccccc3)CC1C(c1cccc([N+](=O)[O-])c1)=NO2 (centres undefined)	NS3 helicase inh 56.0 | NS3 hel confirm inactive | DNA FID counter inactive
Cc1cc(/C=C2\SC(=S)N(C)C2=O)c(C)n1-c1cccc(O)c1	NS3 helicase inh 83 | NS3 hel confirm inactive | DNA FID counter inactive
O=C(CSc1nnc(-c2ccc(O)cc2)n1-c1ccccc1)CC(=O)Nc1ccccc1	NS3 helicase inh 37 | NS3 hel confirm inactive | DNA FID counter inactive
CCc1cc2cc3c(cc2nc1SCC(=O)Nc1c[nH]c(=O)[nH]c1=O)OCO3	NS3 helicase inh 41 (no result: EBV gp42 inh) | NS3 hel confirm inactive | DNA FID counter inactive
O=C(NCCCC(=O)N1CCCCC1)c1ccc(Cl)cc1	none (no result: ZTA counter, EBV gp42 inh, core dimer inh, EBNA-1 inh)
COCCn1c(=S)[nH]c2ccc(N(C)C)cc2c1=O	NS3 helicase inh 39.0 | NS3 hel confirm inactive | DNA FID counter inactive
Cc1c(C(=O)O)sc2nc(/C=C/c3cccc(F)c3)[nH]c(=O)c12	NS3 helicase inh 63 (no result: EBV gp42 inh) | NS3 hel confirm inactive | DNA FID counter inactive
Cc1cc(O)c(C(=O)/C=C/c2ccccc2Br)c(=O)o1	NS3 helicase inh 48 (no result: EBV gp42 inh) | NS3 hel confirm inactive | DNA FID counter inactive
CC(C)(C)c1ccc(OCCn2nc(C(=O)O)c3ccccc3c2=O)cc1	none (no result: EBV gp42 inh)
COc1ccccc1CN1CC(C(=O)N2CCOCC2)CCC1=O (centres undefined)	none (no result: EBV gp42 inh)
Cc1ccc(C)c(N2CCN(C(=O)c3ccc4nc(-c5ccco5)c(-c5ccco5)nc4c3)CC2)c1	NS3 helicase inh 37 | NS3 hel confirm 76 | DNA FID counter inactive | FID counter DR inactive
CCCOc1ccc(C2C(C(=O)c3ccc(C)o3)=C(O)C(=O)N2Cc2ccco2)cc1OCC (centres undefined)	NS3 helicase inh 36.8 (no result: EBV gp42 inh) | NS3 hel confirm 54.8 | DNA FID counter inactive | FID counter DR inactive
O=C1C(Nc2ccccc2)=C/C(=N/S(=O)(=O)c2cccs2)c2ccccc21	none
CN1CCN(CC(=O)Nc2nc(-c3ccccc3)cs2)CC1	none
Cc1ccc(OCC(=O)NCCc2c[nH]c3ccccc23)cc1	none
COc1ccc(-c2nc(=S)c3c([nH]2)Oc2ccc(C)cc2C3)cc1O	NS3 helicase inh 53 | NS3 hel confirm inactive | DNA FID counter inactive
Cc1c(NC(=O)C(C)OC(=O)c2c3c(nc4ccccc24)CCC3)c(=O)n(-c2ccccc2)n1C (centres undefined)	NS3 helicase inh 39.0 | NS3 hel confirm inactive | DNA FID counter inactive
O=C(NC1CCCCCCC1)c1ccc(Br)o1	none (no result: EBV gp42 inh)
Cc1ccc(C)c(NC(=O)C(=O)NCc2ccccn2)c1	none
O=C(N/N=C/c1cccn1-c1ccc([N+](=O)[O-])cc1)c1cccnc1	NS3 helicase inh 65 | NS3 hel confirm inactive | DNA FID counter inactive
CCN1CCN(CCCNC(=O)CCC(=O)N2CCOc3ccccc32)CC1	none (no result: EBV gp42 inh)
O=C(O)c1cccc(CN2C(=O)c3ccccc3C2=O)c1	none (no result: EBV gp42 inh)
CC(C)CC(=O)C1=C(O)C(=O)N(Cc2ccccc2)C1c1ccccc1 (centres undefined)	NS3 helicase inh 36.3 (no result: EBV gp42 inh) | NS3 hel confirm inactive | DNA FID counter inactive
Cc1cc(Br)ccc1NC(=O)CN(C)C(=O)C1CCN(C(=O)c2ccc(F)cc2)CC1	none (no result: EBV gp42 inh, GPR7 antagonist, NS3 helicase inh)
CCN(CC)c1ccc(C=Nc2ccc(N(C)C)cc2)c(O)c1	ZTA counter active, NS3 helicase inh 37, EBNA-1 inh active | NS3 hel confirm inactive | DNA FID counter inactive
Cc1c(N=C2C=CC(=O)c3ccccc32)c(=O)n(-c2ccccc2)n1C	none (no result: ZTA counter, core dimer inh, EBNA-1 inh)
CS(=O)(=O)c1sc2nc(-c3cccs3)cc(-c3ccccc3)c2c1N	NS3 helicase inh 46, core dimer inh 51 | NS3 hel confirm 78 | DNA FID counter inactive
